Measured values published in PMC5270551 (Biochemistry, 2015).
Residue numbers refer to the chain shown, from its start. In names and notes the source's numbering stands. Read-outs that look alike come from different tables or passages of the source. Where a SMILES comes first, the peptide text is derived from it. Bridges are numbered along the chain shown (N, C = ends).

Columns and labels:
[1] = tested on: E. coli ATCC 25922; type: cell-based, Escherichia coli; details: for log-reduction in CFU/mL: 4 μM peptide
[2] = tested on: Acinetobacter baumannii 17978; type: cell-based
[3] = tested on: E. coli ATCC 25922; assay: Morphology imaging by phase-contrast microscopy and SEM; type: cell-based, Escherichia coli; details: for cells elongated (length 5 μm or greater) / cells exhibiting blebs: 1 × 10^8 CFU/mL, mid-log, 1 h 37 °C
[4] = tested on: Klebsiella pneumoniae 13883; assay: Morphology imaging of Gram-negative bacteria; type: cell-based; details: 20 μM peptide, 1 × 10^8 CFU/mL, mid-log, 1 h 37 °C
Method in brief: (§1)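 Mid-log bacteria at 1 × 10^8 CFU/mL were exposed to test peptide (20 μM; 40 μM for P. aeruginosa) for 1 h at 37 °C in 10 mM sodium phosphate buffer, pH 7.4, with 1% v/v TSB, then imaged by microscopy for morphology.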

[5] = tested on: Pseudomonas aeruginosa PAO1; type: cell-based
[6] = tested on: E. coli K-12; assay: Morphology imaging of Gram-negative bacteria; type: cell-based, Escherichia coli; details: 20 μM peptide, 1 × 10^8 CFU/mL, mid-log, 1 h 37 °C
Method in brief: as §1

[7] = tested on: E. coli CFT073; assay: Morphology imaging of Gram-negative bacteria; type: cell-based, Escherichia coli; details: 20 μM HD5ox, 1 × 10^8 CFU/mL, mid-log, 1 h 37 °C; R-HD5ox Figure S19
Method in brief: as §1

[8] = tested on: E. coli cyto-GFP; type: cell-based, Escherichia coli
Method in brief: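 An E. coli strain carrying cytoplasmic GFP, in mid-log or stationary phase, was exposed to test peptide across 0–80 μM. Cell length and mean GFP fluorescence intensity (arbitrary units) were taken from fluorescence images, and untreated and treated means were compared by Student's t-test.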

[9] = cited from earlier work

CC[C@H](C)[C@@H]1NC(=O)[C@H](CCC(=O)O)NC(=O)[C@@H]2CSSC[C@@H]3NC(=O)[C@H](Cc4ccc(O)cc4)NC(=O)[C@@H](NC(=O)[C@@H](NC(=O)[C@H](C)N)[C@@H](C)O)CSSC[C@@H](C(=O)N[C@@H](CCCNC(=N)N)C(=O)O)NC(=O)[C@H](CSSC[C@H](NC(=O)[C@H](CCCNC(=N)N)NC(=O)CNC(=O)[C@H]([C@@H](C)O)NC(=O)[C@H](CCCNC(=N)N)NC3=O)C(=O)N[C@@H](C)C(=O)N[C@@H]([C@@H](C)O)C(=O)N[C@@H](CCCNC(=N)N)C(=O)N[C@@H](CCC(=O)O)C(=O)N[C@@H](CO)C(=O)N[C@@H](CC(C)C)C(=O)N[C@@H](CO)C(=O)NCC(=O)N[C@@H](C(C)C)C(=O)N2)NC(=O)[C@H](CC(C)C)NC(=O)[C@H](CCCNC(=N)N)NC(=O)[C@H](Cc2ccc(O)cc2)NC(=O)[C@H](CC(C)C)NC(=O)[C@H](CCCNC(=N)N)NC(=O)CNC(=O)[C@H](CO)NC1=O [HD5ox] (H-ATCYCRTGRCATRESLSGVCEISGRLYRLCCR-OH; disulfide 3-31, 5-20, 10-30 (inferred); N-terminus and C-terminus assumed)
log-reduction in CFU/mL ([1]; mid-log phase E. coli): ~ 4 fold log-reduction in CFU/mL | log-reduction in CFU/mL ([1]; stationary phase E. coli): ~ 2 fold log-reduction in CFU/mL | log reduction in CFU/mL ([1]; 40 μM peptide, modified AMA conditions, 1 × 10^8 CFU/mL): ≈ 2 fold log reduction in CFU/mL | antibacterial activity in presence of Zn(II) ([1]; 2:1 Zn(II):HD5ox molar ratio): loss of antibacterial activity | HD5ox activity in presence of divalent cations ([1]; Ca(II), Mg(II) and Zn(II) added): blocked HD5ox activity | lethal dose for 99.99% killing, LD99.99 ([1]; E. coli ATCC 25922, 1 × 10^6 CFU/mL, n = 3 (Figure 9C)): 8 µM | bacterial morphology ([2]; 20 μM peptide, 1 × 10^8 CFU/mL, mid-log, 1 h 37 °C): bleb formation, elongation, and clumping | HD5ox concentration at which blebs were displayed ([2]; 17978, 1 h): 10 µM | cells elongated (length 5 μm or greater) ([3]; 20 μM peptide, n = 212 cells): 2% | cells exhibiting blebs ([3]; 20 μM peptide, n = 212 cells): ~ 17% | bacterial morphology with NaCl ([3]; 40 μM peptide co-treated with 200 mM NaCl): smooth morphology similar to that of the untreated control | bacterial morphology (phase-contrast) ([3]; 2 and 4 μM peptide, mid-log phase, 1 × 10^6 CFU/mL, standard AMA conditions): formation of large bulges | cells elongated (length 5 μm or greater) ([3]; ≥40 μM peptide, n = 203 cells): ≥ 4% | cells exhibiting blebs ([3]; ≥40 μM peptide, n = 203 cells): ~ 30% | bacterial morphology [4]: bleb formation, elongation, and clumping | bacterial morphology ([5]; 40 μM peptide, 1 × 10^8 CFU/mL, mid-log, 1 h 37 °C): bleb formation, elongation, and clumping | HD5ox concentration at which blebs were observed (only at this concentration) ([5]; PAO1, 1 h): 40 µM | bacterial morphology [6]: bleb formation, elongation, and clumping | bacterial morphology [7]: bleb formation, elongation, and clumping | mean cell length after treatment ([8]; mid-log phase, increasing HD5ox (0–80 μM), from 2.8 ± 0.8 μm without peptide): 3.4 ± 1.0 μm | mean GFP fluorescence intensity after treatment ([8]; mid-log phase, increasing HD5ox (0–80 μM), from 155 ± 48 units without peptide): 93 ± 47 units | mean cell length after treatment ([8]; stationary phase, from 3.0 ± 0.8 μm without peptide): 2.9 ± 0.7 μm | mean GFP fluorescence intensity after treatment ([8]; stationary phase, from 112 ± 38 units without peptide): 139 ± 53 units | oligomeric form at neutral pH [9]: tetramers

B1: HD5-TE: Linear form of human α-defensin 5 (iodoacetamide-capped) (peptide, UniProt Q01523 20-94, looked up)
Defensin alpha 5: ESLQERADEATTQKQSGEDNQDLAISFAGNGLSALRTSGSQARATCYCRTGRCATRESLSGVCEISGRLYRLCCR
modifications: Defensin-5 cysteines carbamidomethylated
log reduction of CFU/mL ([1]; 16 μM peptide): 2 fold log reduction of CFU/mL

B2: R-HD5[R9K]: rhodamine-HD5 conjugate, fluorophore positioned at R9K mutation site (conjugate, UniProt Q01523 20-94, looked up, variant R9K)
Defensin alpha 5: B1 Defensin alpha 5 with R52K
modifications: Defensin-5 rhodamine label at K9
antimicrobial activity against E. coli (in words) ([1]; AMA assay): active against E. coli
